# Results taken from ChEMBL document CHEMBL4689842, “EUbOPEN Chemogenomics Library wave 1” (2021).
# Assays:
# Assay type in all cases: toxicity, cell-based
# [1] = tested on: Fibroblast; test: Multiplex assay against human fibroblast
# How it was run: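 At seeding, live cells were stained with Hoechst33342, BioTracker Green Microtubule Cytoskeleton Dye, MitoTracker Red and Annexin V Alexa Fluor 680. After compound addition they were imaged on a CQ1 microscope at 37°C and 5% CO2, and CellPathfinder machine-learning gating sorted them into Hoechst high-intensity objects or normal cells, with normal cells further split into healthy, pyknosed or fragmented nuclei and pyknosed cells into mitotic or apoptotic. Tubulin, mitochondrial-mass and membrane-permeability phenotypes are given as per cents of cells with healthy nuclei.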
# [2] = tested on: HEK-293T; test: Incucyte cell viability with HEK293T; conditions: human, 10 µM, compound concentration 10 uM; note: filed as whole numbers so only -1 and 0 and 1 occur
# [3] = tested on: U2OS; test: Incucyte cell viability with U2OS; conditions: human, 10 µM, compound concentration 10 uM; note: filed as whole numbers so only -1 and 0 and 1 occur
# [4] = 12 h, 1 µM, compound concentration 1 uM, replicate 1
# [5] = 12 h, 1 µM, compound concentration 1 uM, replicate 2
# [6] = 12 h, 10 µM, compound concentration 10 uM, replicate 1
# [7] = 12 h, 10 µM, compound concentration 10 uM, replicate 2
# [8] = 24 h, 1 µM, compound concentration 1 uM, replicate 1
# [9] = 24 h, 1 µM, compound concentration 1 uM, replicate 2
# [10] = 24 h, 10 µM, compound concentration 10 uM, replicate 1
# [11] = 24 h, 10 µM, compound concentration 10 uM, replicate 2
# [12] = 0 h, replicate number 2, timepoint 0 hours
# [13] = 12 h, replicate number 2, timepoint 12 hours
# [14] = 18 h, replicate number 1, timepoint 18 hours
# [15] = 24 h, replicate number 1, timepoint 24 hours
structure (smiles),measurement,setting,value
CCOc1cc(N2CCC(O)CC2)ccc1Nc1ncc2c(n1)N(C1CCCC1)CCC(=O)N2C,Population Apoptotic (%),[1]; [4],64%
same,Population Fragmented Nuclei (%),[1]; [4],25%
same,Population Healthy Nuclei (%),[1]; [4],58%
same,Population Hoechst High Intensity Objects (%),[1]; [4],12%
same,Population Membrane Permeable-Phenotype (%),[1]; [4],8%
same,Population Mitochondria Different-Phenotype (%),[1]; [4],7%
same,Population Mitotic Cells (%),[1]; [4],35%
same,Population Normal (%),[1]; [4],87%
same,Population Pyknosed Nuclei (%),[1]; [4],16%
same,Population Tubulin-Different-Phenotype (%),[1]; [4],11%
same,Total Cell Count,[1]; [4],197
same,Population Apoptotic (%),[1]; [5],0%
same,Population Fragmented Nuclei (%),[1]; [5],46%
same,Population Healthy Nuclei (%),[1]; [5],48%
same,Population Hoechst High Intensity Objects (%),[1]; [5],33%
same,Population Membrane Permeable-Phenotype (%),[1]; [5],17%
same,Population Mitochondria Different-Phenotype (%),[1]; [5],17%
same,Population Mitotic Cells (%),[1]; [5],100%
same,Population Normal (%),[1]; [5],66%
same,Population Pyknosed Nuclei (%),[1]; [5],4%
same,Population Tubulin-Different-Phenotype (%),[1]; [5],39%
same,Total Cell Count,[1]; [5],71
same,Population Apoptotic (%),[1]; [6],84%
same,Population Fragmented Nuclei (%),[1]; [6],23%
same,Population Healthy Nuclei (%),[1]; [6],58%
same,Population Hoechst High Intensity Objects (%),[1]; [6],14%
same,Population Membrane Permeable-Phenotype (%),[1]; [6],8%
same,Population Mitochondria Different-Phenotype (%),[1]; [6],2%
same,Population Mitotic Cells (%),[1]; [6],15%
same,Population Normal (%),[1]; [6],85%
same,Population Pyknosed Nuclei (%),[1]; [6],17%
same,Population Tubulin-Different-Phenotype (%),[1]; [6],1%
same,Total Cell Count,[1]; [6],291
same,Population Apoptotic (%),[1]; [7],37%
same,Population Fragmented Nuclei (%),[1]; [7],50%
same,Population Healthy Nuclei (%),[1]; [7],36%
same,Population Hoechst High Intensity Objects (%),[1]; [7],29%
same,Population Membrane Permeable-Phenotype (%),[1]; [7],27%
same,Population Mitochondria Different-Phenotype (%),[1]; [7],4%
same,Population Mitotic Cells (%),[1]; [7],62%
same,Population Normal (%),[1]; [7],70%
same,Population Pyknosed Nuclei (%),[1]; [7],13%
same,Population Tubulin-Different-Phenotype (%),[1]; [7],18%
same,Population Apoptotic (%),[1]; [8],72%
same,Population Fragmented Nuclei (%),[1]; [8],27%
same,Population Healthy Nuclei (%),[1]; [8],56%
same,Population Hoechst High Intensity Objects (%),[1]; [8],12%
same,Population Membrane Permeable-Phenotype (%),[1]; [8],6%
same,Population Mitochondria Different-Phenotype (%),[1]; [8],6%
same,Population Mitotic Cells (%),[1]; [8],27%
same,Population Normal (%),[1]; [8],87%
same,Population Pyknosed Nuclei (%),[1]; [8],15%
same,Population Tubulin-Different-Phenotype (%),[1]; [8],7%
same,Total Cell Count,[1]; [8],211
same,Population Apoptotic (%),[1]; [9],66%
same,Population Fragmented Nuclei (%),[1]; [9],57%
same,Population Healthy Nuclei (%),[1]; [9],35%
same,Population Hoechst High Intensity Objects (%),[1]; [9],40%
same,Population Membrane Permeable-Phenotype (%),[1]; [9],26%
same,Population Mitochondria Different-Phenotype (%),[1]; [9],20%
same,Population Mitotic Cells (%),[1]; [9],33%
same,Population Normal (%),[1]; [9],59%
same,Population Pyknosed Nuclei (%),[1]; [9],7%
same,Population Tubulin-Different-Phenotype (%),[1]; [9],26%
same,Total Cell Count,[1]; [9],71
same,Population Apoptotic (%),[1]; [10],67%
same,Population Fragmented Nuclei (%),[1]; [10],17%
same,Population Healthy Nuclei (%),[1]; [10],62%
same,Population Hoechst High Intensity Objects (%),[1]; [10],19%
same,Population Membrane Permeable-Phenotype (%),[1]; [10],5%
same,Population Mitochondria Different-Phenotype (%),[1]; [10],1%
same,Population Mitotic Cells (%),[1]; [10],32%
same,Population Normal (%),[1]; [10],80%
same,Population Pyknosed Nuclei (%),[1]; [10],19%
same,Population Tubulin-Different-Phenotype (%),[1]; [10],1%
same,Total Cell Count,[1]; [10],308
same,Population Apoptotic (%),[1]; [11],60%
same,Population Fragmented Nuclei (%),[1]; [11],40%
same,Population Healthy Nuclei (%),[1]; [11],50%
same,Population Hoechst High Intensity Objects (%),[1]; [11],28%
same,Population Membrane Permeable-Phenotype (%),[1]; [11],18%
same,Population Mitochondria Different-Phenotype (%),[1]; [11],3%
same,Population Mitotic Cells (%),[1]; [11],40%
same,Population Normal (%),[1]; [11],72%
same,Population Pyknosed Nuclei (%),[1]; [11],9%
same,Population Tubulin-Different-Phenotype (%),[1]; [11],14%
same,Total Cell Count,[1]; [11],75
same,Growth Rate,"[2]; 0 h, replicate number 1, timepoint 0 hours",0
same,Growth Rate,[2]; [12],1
same,Growth Rate,[2]; [13],1
same,Growth Rate,[2]; [14],1
same,Growth Rate,[2]; [15],0
same,Growth Rate,[3]; [12],0
same,Growth Rate,"[3]; 6 h, replicate number 1, timepoint 6 hours",0
same,Growth Rate,"[3]; 12 h, replicate number 1, timepoint 12 hours",1
same,Growth Rate,[3]; [13],0
same,Growth Rate,[3]; [14],0
same,Growth Rate,[3]; [15],0
